Holding throughout (assay type): functional
The test system of assay [1] is Trichophyton mentagrophytes. Nature of the assay: Antimicrobial activity against Trichophyton mentagrophytes ATCC 28185 after 72 hrs by agar dilution method. Conditions: ATCC 28185, 72 h. Put shortly:
(§1)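 Dermatophytes maintained on potato dextrose agar at 27 °C. Assayed by agar dilution on Sabouraud glucose agar. Pure compounds in DMSO were serially diluted 2-fold (400–3.125 µg/mL) into the medium, with final DMSO ≤2%. Spots of 10^6 spores/mL (hemocytometer count) were applied with a 0.010 mL loop. Plates ran at 29 °C for 72 h, in triplicate. MIC was the lowest concentration with no visible growth.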
A general note: In agar dilution the substance is mixed into plates at graded concentrations.

The next assay concerns Trichophyton rubrum. The assay can be described thus: Antimicrobial activity against Trichophyton rubrum ATCC 28188 after 72 hrs by agar dilution method. Conditions: ATCC 28188, 72 h. Put shortly: as §1
The next assay has as its system Aspergillus niger. The assay can be described thus: Antimicrobial activity against Aspergillus niger ATCC 10335 after 48 hrs by agar dilution method. Conditions: ATCC 10335, 48 h. In outline: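 A. niger maintained on potato dextrose agar at 27 °C. Tested by agar dilution on Sabouraud glucose agar with 2-fold serial DMSO dilutions of pure compounds (400–3.125 µg/mL) added to the medium, final DMSO ≤2%. Inoculum was 10^6 spores/mL, hemocytometer-counted, applied by 0.010 mL loop. Incubation at 29 °C for 48 h, in triplicate. MIC was the lowest concentration preventing visible growth.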

Another assay has as its system Candida albicans. The assay can be described thus: Antimicrobial activity against Candida albicans ATCC 10231 after 24 hrs by agar dilution method. Put shortly: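 C. albicans kept on Sabouraud glucose agar, which also served as the assay medium. Pure compounds in DMSO were diluted 2-fold serially (400–3.125 µg/mL) into the agar, final DMSO ≤2%. An inoculum of 10^5 cells/mL (hemocytometer) was spotted with a 0.010 mL calibrated loop. Plates were held at 29 °C for 24 h, in triplicate. MIC was the lowest concentration inhibiting visible growth.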

The values that follow come from ChEMBL document CHEMBL1150157, “Five new steroidal saponins from Solanum chrysotrichum leaves and their antimycotic activity” (2002).

Values after ≈ are worked out from the molar mass of the structure shown.

One may read the MIC as the lowest concentration that inhibits growth of the organism. As for `Clc1ccc(COC(Cn2ccnc2)c2ccc(Cl)cc2Cl)c(Cl)c1` (centres undefined) [MICONAZOLE], the minimum inhibitory concentration (MIC) in assay [1] was found to be 4 µg/mL (≈ 9.61 µM); in the assay on Trichophyton rubrum, 4 µg/mL (≈ 9.61 µM); in the assay with Aspergillus niger, 8 µg/mL (≈ 19.2 µM).

Take NYSTATIN: 8 µg/mL was the least that counted as inhibitory against Candida albicans (MIC).

As to `C[C@@H]1CC[C@@]2(OC1)O[C@H]1C[C@H]3[C@@H]4C[C@H](O[C@@H]5O[C@H](C)[C@@H](O)[C@H](O[C@@H]6OC[C@@H](O)[C@H](O)[C@H]6O)[C@H]5O)[C@H]5C[C@@H](O)CC[C@]5(C)[C@H]4CC[C@]3(C)[C@H]1[C@@H]2C`, the MIC in assay [1] stood at 12.5 µg/mL (≈ 17.6 µM); against Trichophyton rubrum it was 12.5 µg/mL (≈ 17.6 µM); in the assay with Aspergillus niger it was 100 µg/mL (≈ 141 µM); in the assay with Candida albicans (ATCC 10231, 24 h), 200 µg/mL (≈ 281 µM).

As to `C[C@H]1CO[C@@]2(O[C@H]3C[C@H]4[C@@H]5C[C@H](O[C@@H]6O[C@H](C)[C@@H](O)[C@H](O[C@@H]7O[C@@H](C)[C@H](O)[C@@H](O)[C@H]7O)[C@H]6O)[C@H]6C[C@@H](O)CC[C@]6(C)[C@H]5CC[C@]4(C)[C@H]3[C@@H]2C)[C@@H](O)C1`, the minimum inhibitory concentration (MIC) in assay [1] turned out to be 200 µg/mL (≈ 270 µM); against Trichophyton rubrum it was 200 µg/mL (≈ 270 µM); in the assay on Aspergillus niger, 200 µg/mL (≈ 270 µM); in the assay on Candida albicans (ATCC 10231, 24 h), 200 µg/mL (≈ 270 µM).

Regarding `C[C@@H]1CC[C@@]2(OC1)O[C@H]1C[C@H]3[C@@H]4C[C@H](O[C@@H]5O[C@H](C)[C@@H](O)[C@H](O[C@@H]6O[C@@H](C)[C@H](O)[C@@H](O)[C@H]6O)[C@H]5O)[C@H]5C[C@@H](O)CC[C@]5(C)[C@H]4CC[C@]3(C)[C@H]1[C@@H]2C`, the MIC was 200 µg/mL (≈ 276 µM) in assay [1]; 50 µg/mL (≈ 69 µM) against Trichophyton rubrum; 400 µg/mL (≈ 552 µM) in the assay with Aspergillus niger; 200 µg/mL (≈ 276 µM) in the assay with Candida albicans (ATCC 10231, 24 h).

`C[C@@H]1CC[C@@]2(OC1)O[C@H]1C[C@H]3[C@@H]4C[C@H](O[C@@H]5O[C@H](C)[C@@H](O)[C@H](O)[C@H]5O)[C@H]5C[C@@H](O)CC[C@]5(C)[C@H]4CC[C@]3(C)[C@H]1[C@@H]2C`: the MIC is 25 µg/mL (≈ 43.2 µM) in assay [1]; 50 µg/mL (≈ 86.4 µM) in the assay on Trichophyton rubrum; > 400 µg/mL against Aspergillus niger; 200 µg/mL (≈ 346 µM) against Candida albicans (ATCC 10231, 24 h).

Consider `C[C@@H]1CC[C@@]2(OC1)O[C@H]1C[C@H]3[C@@H]4C[C@H](O[C@@H]5OC[C@@H](O)[C@H](O)[C@H]5O)[C@H]5C[C@@H](O)CC[C@]5(C)[C@H]4CC[C@]3(C)[C@H]1[C@@H]2C`, for which the MIC is 100 µg/mL (≈ 177 µM) in assay [1]; 100 µg/mL (≈ 177 µM) in the assay on Trichophyton rubrum; > 400 µg/mL against Aspergillus niger; 200 µg/mL (≈ 354 µM) in the assay with Candida albicans (ATCC 10231, 24 h).
